Measurements gathered from unrelated publications.
pIC50: −log10 of the molar value. ≈ marks a conversion by molar mass, not a printed value.

Compound	target or system	test	system	conditions	measurement	result
O=C(N/N=C1\C(=O)N(Cc2ccccc2)c2ccc(Cl)cc21)c1cc2ccccc2[nH]1	A549	cell growth or viability, imaging		24 h	pIC50	5.75
CC(C)=CCC/C(C)=C/COc1cc(O)cc(O)c1C(=O)c1ccccc1		ABTS scavenging			pIC50	2.43
CC(C)(C)OC(=O)N1CCN(c2ccc(-c3cnc4[nH]cc(C(=O)c5ccc(F)cc5)c4c3)cc2)CC1	A549	cell growth or viability, MTT		10 µM, 48 h	viability	91.5%
Cc1c(C)c2c(c(C)c1O)CCC(C)(C(=O)O)O2 (stereo not drawn)		ABTS scavenging		1 h	pIC50	4.70
COc1cc(Nc2nc(C#N)cc3c(-c4ccccc4)n[nH]c23)cc(OC)c1OC	PC-3	cell growth or viability, MTS		48 h	pIC50	5.37
C[C@]12C=CC(=O)C[C@@H]1CC[C@@H]1[C@@H]2C(=O)C[C@@]2(C)[C@H]1CC[C@]2(C)O	NIH3T3	cell growth or viability, MTT		24 h	pIC50	< 4.52
COc1ccc2c(c1)/C(=N/NC(=O)c1cc3ccccc3[nH]1)C(=O)N2Cc1ccccc1	A549	cell growth or viability		30 µM	inhibition	97.4%
Cc1nc2c(N)nc(=O)[nH]c2n1C(Cc1c[nH]c2ccccc12)C(=O)O (stereo not drawn)	unidentified influenza virus	viral replication	A549, H1N1 PR8	24 h	pIC50	6.29
Cc1c(C)c2c(c(C)c1O)CCC(C)(C(=O)O)O2 (stereo not drawn)		ABTS scavenging			IC50	6.16 µg/mL
CC(C)(C)OC(=O)N1CCN(c2ccc(-c3cnc4c(c3)c(C(=O)c3ccc(F)cc3)cn4CC3CC3)cn2)CC1	A549	cell growth or viability, MTT		10 µM, 48 h	viability	79.8%
N=C(N)c1ccc(OCCCCCOc2ccc(C(=N)N)cc2)cc1	Leishmania donovani	parasite growth, resazurin		72 h, promastigote	IC90	2 µg/mL (≈ 5.87 µM)
Nc1ncnc2c([C@@H]3N[C@H](CO)[C@@H](O)[C@H]3O)c[nH]c12	unidentified influenza virus	viral replication, inhibitor	MDCK	29.6 µM	inhibition	100%
Oc1c(Cl)cc(Cl)cc1Sc1cc(Cl)cc(Cl)c1O	Betapolyomavirus hominis	viral replication, inhibitor, qPCR	Vero	30 µM, 5 days	inhibition	~70%
O=c1c(O[C@@H]2O[C@H](CO)[C@H](O)[C@H](O)[C@H]2O)c(-c2ccc(O)c(O)c2)oc2cc(O)cc(O)c12		ABTS scavenging, absorbance		5 min	pIC50	5.18
Cc1nc2c(N)nc(=O)[nH]c2n1CC(=O)O	unidentified influenza virus	viral replication	A549, H1N1 PR8	24 h	pIC50	7.41
CC(C)(C)OC(=O)N1CCN(c2cc(-c3cnc4[nH]cc(C(=O)c5ccc(F)cc5)c4c3)ccn2)CC1	A549	cell growth or viability, MTT		10 µM, 48 h	viability	84.2%
Cc1nc2c(N)nc(=O)[nH]c2n1C(Cc1ccccc1)C(=O)O (stereo not drawn)	unidentified influenza virus	viral replication	A549, H1N1 PR8	24 h	pIC50	6.28
C[C@@H]1[C@H](O)[C@@H](C)/C=C/C=C/C=C/C=C/C=C/C=C/C=C/[C@H](O[C@@H]2O[C@H](C)[C@@H](O)[C@H](N)[C@@H]2O)C[C@@H]2O[C@](O)(C[C@@H](O)C[C@@H](O)[C@H](O)CC[C@@H](O)C[C@@H](O)CC(=O)O[C@H]1C)C[C@H](O)[C@H]2C(=O)O	Leishmania donovani	parasite growth	THP-1	intracellular, amastigote	IC50	0.1 µg/mL
O=C(NCCCCCCCCNc1c2c(nc3ccccc13)CCCC2)c1ccccc1O		ABTS scavenging		1 h	pIC50	4.59
C[C@]1(COc2ccc(N3CCC(Oc4ccc(OC(F)(F)F)cc4)CC3)cc2)Cn2cc([N+](=O)[O-])nc2O1	Leishmania donovani	parasite growth		promastigote	pIC50	6.60
Cc1nc2c(N)nc(N)nc2n1C(Cc1ccccc1)C(=O)O (stereo not drawn)	unidentified influenza virus	viral replication	A549, H1N1 PR8	24 h	pIC50	6.68
COc1ccc(C(=O)c2c[nH]c3ncc(-c4ccc(N5CCNCC5)nc4)cc23)cc1	A549	cell growth or viability, MTT		10 µM, 48 h	viability	110%
COC(=O)C(Cc1ccccc1)n1c(C)nc2c(N)nc(N)nc21 (stereo not drawn)	unidentified influenza virus	viral replication	A549, H1N1 PR8	24 h	pIC50	7.41
CCOC(=O)c1c([C@@H]2C[C@H]2c2ccccc2)n(C)c2ccc(O)cc12 (relative stereo)	Punta Toro virus	cytopathic effect			MIC50	> 100 µg/mL
